Bioassay records as filed in PubChem.
Rows were chosen to be rich in hits. Some 2.7% of all compounds tested hit in one or more screens of this group.
CaV13 ICDI inh – Disruptors of the CACNA1D IQ motif to Ca2+-dependent inactivation inhibitor domain association, primary screening, Förster resonance energy transfer in intact living … | HEK cells, CFP/YFP FRET ICDI-IQ, plate reader, 10 min; percent FRET-ratio fall versus neutral wells | inhibition, % at 12.3 µM | 0.098% of 340,000 active;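 active means mean replicate inhibition of at least 30% and at least 1% of replicates passing that level; inconclusive means only one of the two criteria is met; inactive means neither criterion is met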
S100A4 inh HTS – S100A4-myosin IIA interaction inhibition | P26447 | 0.14% of 360,000 active | AID 652163 | S100A4/TAMRA-MyoIIA peptide fluorescence polarization | inhibition, % at 10.7 µM;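 active means mean inhibition of at least 70% across replicates, with every replicate also reaching that level; inconclusive means mean inhibition reaches 70% but some replicates fall short; inactive means mean inhibition below 70%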
Target sequence (P26447 whole entry, looked up): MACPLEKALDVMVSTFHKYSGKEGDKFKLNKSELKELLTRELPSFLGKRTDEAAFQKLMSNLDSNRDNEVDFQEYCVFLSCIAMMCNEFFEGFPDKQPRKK
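Test system: S100A4 monomer protein. Medium: HEPES buffer with Ca2+, pH 7.2. Reagent: fluorescent myosin IIA peptide, 5 nM. Compound dosing: single-point compound testing. Timing: 5 min between mix addition and reading. Benchmarks: DMSO neutral and TFP positive wells.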
AF4-AF9 inh – MLL-AF4/AF9 protein interaction inhibition; AID 651704; inhibition, % at 10 µM; 0.47% of 350,000 active; AlphaScreen, biotin-AF4 peptide binding to FLAG-AF9; P42568;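 active means every replicate reaching a set inhibition limit, whatever the replicate mean, cut at about 25% in these data; inconclusive means mean inhibition reaches that limit but some replicates miss it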
Target sequence (P42568 whole entry, looked up): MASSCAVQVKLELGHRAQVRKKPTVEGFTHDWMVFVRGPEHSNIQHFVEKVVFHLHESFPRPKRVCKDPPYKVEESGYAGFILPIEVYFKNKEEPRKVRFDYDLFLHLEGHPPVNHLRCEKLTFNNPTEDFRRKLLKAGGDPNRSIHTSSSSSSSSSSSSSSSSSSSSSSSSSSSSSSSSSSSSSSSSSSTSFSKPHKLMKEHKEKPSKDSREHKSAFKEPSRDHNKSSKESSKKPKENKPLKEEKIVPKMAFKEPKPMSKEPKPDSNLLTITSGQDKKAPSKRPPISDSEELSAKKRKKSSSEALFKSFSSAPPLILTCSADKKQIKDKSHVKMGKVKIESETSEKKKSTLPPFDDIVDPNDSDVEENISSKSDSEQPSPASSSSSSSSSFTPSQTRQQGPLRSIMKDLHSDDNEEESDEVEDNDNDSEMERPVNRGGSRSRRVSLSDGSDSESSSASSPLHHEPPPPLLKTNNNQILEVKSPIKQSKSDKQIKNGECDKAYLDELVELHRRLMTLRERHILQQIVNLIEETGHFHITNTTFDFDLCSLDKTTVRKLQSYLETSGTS
DENV2 CPE – protects cells from dengue virus 2 cytopathic effect; DENV2-infected cells, cytopathic effect rescue, plate reader; CPE inhibition, % at 9.99 µM; 1.7% of 350,000 active; AID 651640; in the data active means CPE inhibition above about 20%, passing the limit was not always enough; inconclusive means no clear call, values can overlap the other calls; tested in BHK-21 cells
SIRT5 inh – blocks human SIRT5 desuccinylation of peptide | Purified SirT5, succinyl-peptide AMC, trypsin-coupled fluorescence | inhibition, % at 15 µM | 1.1% of 330,000 active | AID 652115; in the data active means inhibition above about 15%; inconclusive means no clear call, values can overlap the other calls
Large screens that a line does not name were inactive.

C[C@@H]1CN([C@H](C)CO)C(=O)c2cc(C#Cc3ccc(F)cc3)cnc2O[C@H]1CN(C)CC1CCOCC1	none (no result: CaV13 ICDI inh)
C/C=C/c1ccc([C@H]2[C@@H](CO)N(C(=O)CC3CC3)C23CN(S(C)(=O)=O)C3)cc1	none (no result: CaV13 ICDI inh)
C[C@@H]1CCCCO[C@H](CN(C)C(=O)Nc2ccccc2)[C@H](C)CN([C@@H](C)CO)C(=O)c2cc(NS(=O)(=O)c3ccccc3)ccc2O1	DENV2 CPE inconclusive (no result: CaV13 ICDI inh)
C[C@@H]1CN([C@@H](C)CO)C(=O)c2cc(NC(=O)Nc3ccccc3)ccc2O[C@@H]1CN(C)Cc1ccc(Oc2ccccc2)cc1	SIRT5 inh 17 (no result: CaV13 ICDI inh)
CC(C)Oc1ccc(C(CCNCc2ccc(O)cc2)c2ccccc2)cc1 (configuration not stated)	none
CC(=Cc1ccccc1)C=C1SC(=S)N(CCCC(=O)Nc2ccc(C(=O)O)c(O)c2)C1=O	SIRT5 inh 60
Cc1ncc[nH]1	DENV2 CPE 57.4 (no result: CaV13 ICDI inh, AF4-AF9 inh, SIRT5 inh)
COc1ccc(C(=O)NCC(=O)NCC2(N(C)C)CCCCC2)cc1OC	none (no result: S100A4 inh HTS, AF4-AF9 inh, DENV2 CPE, SIRT5 inh)
COCC#Cc1cnc2c(c1)C(=O)N([C@@H](C)CO)C[C@H](C)[C@@H](CN(C)S(C)(=O)=O)O2	none (no result: CaV13 ICDI inh)
CNC[C@@H]1Oc2cc(-c3ccc(OC)cc3)ccc2S(=O)(=O)N([C@@H](C)CO)C[C@H]1C	none (no result: CaV13 ICDI inh, S100A4 inh HTS, DENV2 CPE, SIRT5 inh)
CC(C)CC#Cc1ccc2c(c1)O[C@@H](CN(C)C(=O)NC(C)C)[C@@H](C)CN([C@@H](C)CO)S2(=O)=O	none (no result: CaV13 ICDI inh)
CC(C)OC(=O)c1ccc(NCc2cc(O)ccc2O)cc1	DENV2 CPE 51.4 (no result: SIRT5 inh)
C[C@@H]1CCCCO[C@@H](CN(C)C(=O)c2ccccc2)[C@H](C)CN([C@@H](C)CO)C(=O)c2cc(NC(=O)C3CCCCC3)ccc2O1	DENV2 CPE 71 (no result: CaV13 ICDI inh)
CCOC(=O)C(NC(=O)c1ccccc1)(OCC1(CC)COC1)C(F)(F)F (configuration not stated)	CaV13 ICDI inh 41 (no result: S100A4 inh HTS, AF4-AF9 inh, DENV2 CPE, SIRT5 inh)
CCC(CC)c1ncc[nH]1	none
Cc1noc(C)c1S(=O)(=O)N(C)C[C@H]1OCCCC[C@@H](C)Oc2ccc(NC(=O)NC(C)C)cc2C(=O)N([C@@H](C)CO)C[C@H]1C	none (no result: CaV13 ICDI inh)
COC(=O)c1cccc(Cn2nc(C)c([N+](=O)[O-])c2C)c1	SIRT5 inh 15.3
Cc1c(NS(=O)(=O)c2ccc(N=NN(C)C)cc2)c(=O)n(-c2ccccc2)n1C	SIRT5 inh 18
CCC(=O)Nc1nnc(/C=C/c2ccc(OC)cc2)s1	DENV2 CPE 58
C[C@@H]1CN([C@@H](C)CO)S(=O)(=O)c2ccc(/C=C/c3ccccc3)cc2O[C@@H]1CN(C)C(=O)c1ccc2c(c1)OCO2	SIRT5 inh 23.8 (no result: CaV13 ICDI inh)
CNC[C@@H]1Oc2cc(C#CCN(C)C)ccc2S(=O)(=O)N([C@@H](C)CO)C[C@H]1C	none (no result: CaV13 ICDI inh)
CC1(C)CC[C@]2(C(=O)O)CC[C@]3(C)C(=CC[C@@H]4[C@@]5(C)CC[C@H](O[C@@H]6O[C@H](C(=O)O)[C@@H](O)[C@H](O[C@@H]7OC[C@H](O)[C@H](O)[C@H]7O)[C@H]6O)C(C)(C)[C@@H]5CC[C@]43C)[C@@H]2C1	none (no result: SIRT5 inh)
Cc1ccc(C2=NOC(C)(c3nnc(-c4ccncc4)o3)C2)cc1 (configuration not stated)	DENV2 CPE 58.1 (no result: SIRT5 inh)
CC(=O)N(c1nc(/C=C\C(=O)O)cs1)c1ccccc1F	DENV2 CPE inconclusive, SIRT5 inh 17
CCOC(=O)C1(CCOC)CCN(Cc2ccc3nonc3c2)CC1	none
O=C(NNC(=S)NC(=O)c1cccs1)c1cccnc1	SIRT5 inh 17
Cc1ccc(S(=O)(=O)c2nnn3c2nc(N2CCOCC2)c2ccccc23)c(C)c1	AF4-AF9 inh inconclusive
Cc1noc(C)c1NC(=O)N(C)C[C@H]1OCCCC[C@@H](C)Oc2ccc(NC(=O)Nc3ccccc3)cc2C(=O)N([C@@H](C)CO)C[C@H]1C	none (no result: CaV13 ICDI inh, S100A4 inh HTS, AF4-AF9 inh, SIRT5 inh)
CCCC#Cc1cnc2c(c1)C(=O)N([C@H](C)CO)C[C@H](C)[C@H](CN(C)C(=O)C1CCC1)O2	DENV2 CPE 23.0 (no result: CaV13 ICDI inh)
C[C@@H]1CN([C@@H](C)CO)C(=O)Cc2cc(NC(=O)CCCCCC(=O)Nc3ccccc3N)ccc2O[C@H]1CN(C)Cc1ccc(C(F)(F)F)cc1	DENV2 CPE 50 (no result: CaV13 ICDI inh)
CCCC(=O)Nc1ccc2c(c1)C(=O)N(C)C[C@@H](OC)[C@@H](C)CN(C(=O)c1ccccc1F)[C@H](C)CO2	none (no result: CaV13 ICDI inh)
Cc1ccc(Nc2nc(-c3ccc(F)cc3)cs2)nc1	none
N#C[C@@H]1[C@H](c2ccc(-c3ccccc3F)cc2)[C@@H](CO)N1C(=O)C1CC1	DENV2 CPE 37.1 (no result: CaV13 ICDI inh)
Nc1ccn([C@@H]2O[C@H](CO)[C@@H](O)[C@H]2O)c(=O)n1	none
CCC(=O)N1CCC2(CC1)CN(S(=O)(=O)c1ccccc1)[C@@H](CO)c1[nH]c3cc(OC)ccc3c12	DENV2 CPE 28 (no result: CaV13 ICDI inh)
COc1ccc(CCNC(=O)CSc2cn(Cc3cccc(C)c3)c3ccccc23)cc1OC	CaV13 ICDI inh 48.7
COc1ccc(C#Cc2ccc([C@@H]3[C@@H](CO)N4CCCCN(C(=O)Nc5ccc(F)cc5)C[C@H]34)cc2)cc1	none (no result: CaV13 ICDI inh)
Cc1noc(C)c1NC(=O)Nc1ccc2c(c1)CC(=O)N([C@@H](C)CO)C[C@@H](C)[C@H](CN(C)C(=O)Nc1ccc(C(F)(F)F)cc1)O2	none (no result: CaV13 ICDI inh)
COCC(=O)N1C[C@H](C)[C@H](OC)CN(C)C(=O)c2cc(NC(=O)c3ccc(OC)cc3)ccc2OC[C@H]1C	none (no result: CaV13 ICDI inh)
CCCCCCCCCCCCCCCCCCNc1ccn(C2OC(COP(=O)(O)OCC3OC(n4cc(F)c(=O)[nH]c4=O)CC3O)C(O)C2O)c(=O)n1 (configuration not stated)	SIRT5 inh 35
Cc1ccc2nc(-c3ccc(CN4CCC5(CC4)CNc4ccccc45)cc3)c(-c3ccccc3)nc2c1	none (no result: SIRT5 inh)
O=C(CSc1ccc(-c2cccnc2)nn1)Nc1ccc(Br)cc1	DENV2 CPE 30
COCC(=O)N1[C@@H]2c3ccc(C4=CCCC4)c(=O)n3C[C@@H]2[C@@H](CO)[C@@H]1C(=O)N1CCN(C)CC1	none (no result: CaV13 ICDI inh)
C[C@H]1CCCCO[C@H](CN(C)C(=O)C2CCCCC2)[C@@H](C)CN([C@@H](C)CO)C(=O)c2cc(NC(=O)Nc3ccccc3)ccc2O1	none (no result: CaV13 ICDI inh)
C[C@@H]1CCCCO[C@H](CN(C)Cc2ccc(C(=O)O)cc2)[C@@H](C)CN([C@H](C)CO)C(=O)c2cc(NC(=O)NC3CCCCC3)ccc2O1	none (no result: CaV13 ICDI inh)
O=C(NC1CCCCC1)C1c2ccccc2OCC(=O)N1Cc1ccco1 (configuration not stated)	SIRT5 inh 16
Clc1ccc(SCc2cn3ccccc3n2)cc1	SIRT5 inh 58
O=C(Nc1ccc([N+](=O)[O-])cc1)N1CCc2ccccc2C1	DENV2 CPE 23.4
COc1ccccc1CN1C[C@@H]2N[C@H](C1)C2c1ccc(/C=C/c2ccccc2)cc1 (some centres not stated)	AF4-AF9 inh 29.9 (no result: CaV13 ICDI inh)
